Key:
[1] = biological target: 5-hydroxytryptamine receptor 6 (Homo sapiens) (UniProt P50406); assay: Displacement of [3H]-LSD from human 5HT6 stably expressed in HEK cell membranes at 10 uM incubated for 90 mins under dark condition by scintillation counting analysis relative to control
[2] = biological target: Alpha-2A adrenergic receptor (Homo sapiens) (UniProt P08913); assay: Displacement of [3H]-rauwolscine from human adrenergic alpha2A receptor transiently expressed in HEKT cell membranes at 10 uM incubated for 90 mins under dark condition by scintillation counting analysis relative to control
[3] = biological target: 5-hydroxytryptamine receptor 1A (Homo sapiens) (UniProt P08908); assay: Displacement of [3H]-8-OH-DPAT from human 5HT1A stably expressed in CHO cell membranes at 10 uM incubated for 90 mins under dark condition by scintillation counting analysis relative to control
[4] = biological target: 5-hydroxytryptamine receptor 1B (Homo sapiens) (UniProt P28222); assay: Displacement of [3H]-GR125743 from human 5HT1B stably expressed in HEK cell membranes at 10 uM incubated for 90 mins under dark condition by scintillation counting analysis relative to control
[5] = biological target: Cannabinoid receptor 2 (Homo sapiens) (UniProt P34972); assay: Displacement of [3H]-CP55940 from human CB2 receptor expressed in HEK-Flp-In cell membranes at 10 uM incubated for 90 mins under dark condition by scintillation counting analysis relative to control
[6] = biological target: Kappa-type opioid receptor (Homo sapiens) (UniProt P41145); assay: Displacement of [3H]-U69593 from kappa opioid receptor (unknown origin) at 10 uM incubated for 90 mins under dark condition by scintillation counting analysis relative to control
CYP2D6 = CYP2D6 (Homo sapiens, UniProt P10635); assay: Inhibition of CYP2D6 (unknown origin) at 10 uM relative to control; type: ADME
In short: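 Each CYP isoform inhibition assay run with test compound at 10 µM; reported as percent inhibition.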

[7] = Kinetic solubility of the compound in PBS at pH 7.4 measured after 2 hrs; type: physicochemical; settings: buffer, pH 7.4, 2 h
[8] = Clearance in Sprague-Dawley rat at 10 mg/kg, iv; type: ADME, organism-based; settings: in vivo
In short: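 Male Sprague-Dawley rats (200–250 g; n = 3/group) received a single iv dose in 10% DMSO:90% HP-β-CD. Retro-orbital blood was sampled before dosing and at 0.08, 0.25, 0.5, 1, 2, 4, 8 and 24 h. Plasma levels were measured. Parameters came from noncompartmental analysis, reported as mean ± SEM.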

[9] = Volume of distribution at steady state in Sprague-Dawley rat at 10 mg/kg, iv; type: ADME, organism-based; settings: in vivo
In short: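 Male Sprague-Dawley rats, 200–250 g, n = 3/group, randomly assigned; dosed 10 mg/kg iv or 20 mg/kg po in 10% DMSO:90% HP-β-CD. Retro-orbital blood sampled predose and 0.08 (iv only), 0.25, 0.5, 1, 2, 4, 8, 24 h. Noncompartmental analysis; Cmax read directly from plasma concentration–time plot; mean ± SEM.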

Rattus norvegicus [10] = assay: (§1) Potentiation of WAY163909-induced neurobiological activity in Sprague-Dawley rat assessed as increase in number of rat choosing WAY163909 associated lever at 1 mg/kg, ip treated 15 mins prior to WAY163909 addition and measured after 15 mins by drug discrimination test (reference value: 53%); type: functional
Rattus norvegicus [11] = assay: as §1, with “lever at 2 mg/kg, ip” for “lever at 1 mg/kg, ip”, “15 mins in presence of 5HT2CR antagonist SB242084 by drug” for “15 mins by drug”; type: functional
In short: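 Two-lever FR20 drug discrimination in male Sprague-Dawley rats (n = 13) trained on WAY163909 0.75 mg/kg ip versus saline. SB242084 (0.5 mg/kg ip) given 15 min before WAY163909. Test compound (2 mg/kg ip) given 15 min before WAY163909 (0.5 mg/kg ip). Rats placed in chambers 15 min after WAY163909. Read-out is the percentage of rats choosing the WAY163909 lever.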

Sequence of 5-hydroxytryptamine receptor 1B (Homo sapiens) (P28222 whole entry): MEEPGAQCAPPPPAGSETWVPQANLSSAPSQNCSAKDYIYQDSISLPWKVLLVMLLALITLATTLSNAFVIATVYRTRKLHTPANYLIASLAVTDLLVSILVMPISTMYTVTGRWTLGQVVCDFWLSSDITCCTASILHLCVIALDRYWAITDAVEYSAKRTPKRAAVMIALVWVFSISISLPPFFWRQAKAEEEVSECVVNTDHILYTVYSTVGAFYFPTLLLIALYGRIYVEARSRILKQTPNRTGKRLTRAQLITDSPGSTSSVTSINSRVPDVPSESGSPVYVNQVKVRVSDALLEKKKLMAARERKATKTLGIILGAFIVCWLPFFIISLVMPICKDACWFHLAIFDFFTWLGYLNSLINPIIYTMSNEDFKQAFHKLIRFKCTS
Sequence of 5-hydroxytryptamine receptor 1A (Homo sapiens) (P08908 whole entry): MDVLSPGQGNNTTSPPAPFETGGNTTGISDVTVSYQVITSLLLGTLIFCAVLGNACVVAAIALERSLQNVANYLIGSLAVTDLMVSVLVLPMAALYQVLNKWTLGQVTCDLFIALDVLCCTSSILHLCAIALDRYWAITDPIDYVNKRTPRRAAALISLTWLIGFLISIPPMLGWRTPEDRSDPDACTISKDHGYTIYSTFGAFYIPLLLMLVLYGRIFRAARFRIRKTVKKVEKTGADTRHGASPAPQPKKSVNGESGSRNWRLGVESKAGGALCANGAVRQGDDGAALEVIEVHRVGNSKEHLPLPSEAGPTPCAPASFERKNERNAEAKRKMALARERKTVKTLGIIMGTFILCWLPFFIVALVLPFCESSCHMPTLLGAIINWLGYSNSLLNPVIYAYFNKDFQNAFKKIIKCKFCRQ
Sequence of Kappa-type opioid receptor (Homo sapiens) (P41145 whole entry): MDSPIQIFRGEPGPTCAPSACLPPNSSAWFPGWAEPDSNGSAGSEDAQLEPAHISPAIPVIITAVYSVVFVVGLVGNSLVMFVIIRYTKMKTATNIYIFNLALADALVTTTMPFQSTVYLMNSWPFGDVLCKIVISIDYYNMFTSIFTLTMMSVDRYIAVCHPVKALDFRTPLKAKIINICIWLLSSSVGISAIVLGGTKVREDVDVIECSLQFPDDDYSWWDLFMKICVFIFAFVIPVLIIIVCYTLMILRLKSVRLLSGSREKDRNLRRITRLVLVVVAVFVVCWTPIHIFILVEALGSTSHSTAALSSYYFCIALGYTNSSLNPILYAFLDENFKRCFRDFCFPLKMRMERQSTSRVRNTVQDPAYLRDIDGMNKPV
Sequence of CYP2D6 (P10635 whole entry, canonical isoform): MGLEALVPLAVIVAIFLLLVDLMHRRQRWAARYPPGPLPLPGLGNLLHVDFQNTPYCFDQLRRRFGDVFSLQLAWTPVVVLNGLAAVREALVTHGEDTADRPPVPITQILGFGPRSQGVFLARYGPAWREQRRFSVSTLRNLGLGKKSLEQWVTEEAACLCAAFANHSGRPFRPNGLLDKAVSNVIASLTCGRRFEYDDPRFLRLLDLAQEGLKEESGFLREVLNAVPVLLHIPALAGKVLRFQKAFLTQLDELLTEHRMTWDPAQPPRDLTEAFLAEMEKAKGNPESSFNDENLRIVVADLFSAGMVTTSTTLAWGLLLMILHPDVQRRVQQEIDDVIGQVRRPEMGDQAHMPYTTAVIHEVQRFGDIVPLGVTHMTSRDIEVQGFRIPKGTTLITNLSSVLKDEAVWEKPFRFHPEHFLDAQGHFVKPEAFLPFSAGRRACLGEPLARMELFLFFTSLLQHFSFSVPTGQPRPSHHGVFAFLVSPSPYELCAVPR
Sequence of 5-hydroxytryptamine receptor 6 (Homo sapiens) (P50406 whole entry): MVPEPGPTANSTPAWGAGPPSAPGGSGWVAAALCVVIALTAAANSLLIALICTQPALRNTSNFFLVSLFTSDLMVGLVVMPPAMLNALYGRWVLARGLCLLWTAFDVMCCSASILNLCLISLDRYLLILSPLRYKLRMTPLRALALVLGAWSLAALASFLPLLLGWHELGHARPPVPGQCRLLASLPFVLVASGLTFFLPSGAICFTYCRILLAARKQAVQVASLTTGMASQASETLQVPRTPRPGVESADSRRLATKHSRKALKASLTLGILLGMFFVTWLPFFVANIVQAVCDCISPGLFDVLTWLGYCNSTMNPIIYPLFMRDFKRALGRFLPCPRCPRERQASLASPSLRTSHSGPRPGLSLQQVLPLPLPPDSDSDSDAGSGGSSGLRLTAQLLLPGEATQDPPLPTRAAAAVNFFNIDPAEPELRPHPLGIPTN
Sequence of Alpha-2A adrenergic receptor (Homo sapiens) (P08913 whole entry): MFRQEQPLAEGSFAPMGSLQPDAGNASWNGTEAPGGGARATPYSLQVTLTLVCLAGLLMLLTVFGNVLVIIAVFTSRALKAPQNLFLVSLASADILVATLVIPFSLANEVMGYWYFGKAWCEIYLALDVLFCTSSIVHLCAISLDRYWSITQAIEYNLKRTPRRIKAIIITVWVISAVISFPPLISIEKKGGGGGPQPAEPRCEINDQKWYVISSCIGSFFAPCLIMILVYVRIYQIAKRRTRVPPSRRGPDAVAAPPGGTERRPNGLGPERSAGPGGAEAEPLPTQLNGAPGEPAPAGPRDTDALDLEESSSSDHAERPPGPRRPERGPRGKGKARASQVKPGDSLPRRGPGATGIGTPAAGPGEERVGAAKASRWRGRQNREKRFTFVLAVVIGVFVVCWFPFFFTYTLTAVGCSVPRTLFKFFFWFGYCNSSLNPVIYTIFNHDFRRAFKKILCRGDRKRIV
Sequence of Cannabinoid receptor 2 (Homo sapiens) (P34972 whole entry): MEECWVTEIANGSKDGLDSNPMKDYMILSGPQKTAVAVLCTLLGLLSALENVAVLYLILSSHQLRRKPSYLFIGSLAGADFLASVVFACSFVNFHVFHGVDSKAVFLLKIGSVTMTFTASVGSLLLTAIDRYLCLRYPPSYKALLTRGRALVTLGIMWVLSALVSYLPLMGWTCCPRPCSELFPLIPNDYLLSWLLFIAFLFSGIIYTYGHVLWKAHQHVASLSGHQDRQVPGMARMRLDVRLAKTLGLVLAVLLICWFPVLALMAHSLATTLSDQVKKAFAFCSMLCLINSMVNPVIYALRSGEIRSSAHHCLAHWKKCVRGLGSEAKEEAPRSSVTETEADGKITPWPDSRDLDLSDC

Work on `O=C(NC[C@H](O)CO)[C@@H]1C[C@H](c2ccccc2)CCN1` (mixture of isomers) yielded an inhibition [1] of 2.5%, an inhibition [2] of -7.6% and an inhibition [3] of 28.4%. The inhibition [4] was 12.3%, the inhibition [5] was 30.6% and the inhibition [6] was 13.4%. For the same molecule, the inhibition at 10 µM (CYP2D6) was 1.9%, the Kinetic_solubility [7] was > 100 µM and the CL [8] was 54.7 mL/min/kg. For the same molecule, the Vdss [9] was 5.4 L/kg, the Activity (Rattus norvegicus [10]) was 77% and the Activity (Rattus norvegicus [11]) was 0%.
